Measurements of several laboratories.
Each line is one published result; the experiments were not run side by side. Values after ≈ are worked out from the molar mass of the structure shown.

`O=C(NCc1ccc(C(F)(F)F)cc1)c1cn(Cc2ccc(F)cc2)c2ccc(Oc3ccccc3)cc2c1=O` has an IC50 of 109 µM (MCF7; cell growth or viability, MTT; 24 h).
`S=P1(C2CCCCC2)CCCCC1` has an IC50 of greater than 100 µM (SW-620; cell growth or viability, MTT; 72 h).
For `O=C(NCc1ccc(F)cc1)c1cn(Cc2ccc(F)cc2)c2ccc(Oc3ccccc3)cc2c1=O`, the IC50 was greater than 500 µM (MCF7; cell growth or viability, MTT; 24 h).
`CCCCS(=O)(=O)NCC1COC2(CCN(C(=O)C3(c4ccccc4)CCCC3)CC2)O1` (centres unmarked) gave an inhibition of 95% (Chikungunya virus; viral replication, inhibitor; 40 µM).
`O=C(NCc1ccc(F)cc1)c1cn(Cc2ccc(C(F)(F)F)cc2)c2ccc(Oc3ccccc3)cc2c1=O` has an IC50 of 4.36 µM (MCF7; cell growth or viability, MTT; 48 h).
The IC50 of `Cc1ccc(C=Nc2ccc(SCc3cc(=O)c(O)co3)cc2)cc1` is reported as 9.06 µM (DPPH scavenging, absorbance; 30 min).
`O=c1c2ccccc2[se]n1-c1ccccc1` has an IC50 of 2.02 µM (Chikungunya virus; viral replication; Vero; 24 h).
`O=C(N1CCC2(CC1)OCC(CN1CCCCS1(=O)=O)O2)C1(c2ccc(Cl)cc2)CCCC1` (centres unmarked) gave an inhibition of 55% (Chikungunya virus; viral replication, inhibitor; 40 µM).
`CCc1ccc(C=Nc2ccc(SCc3cc(=O)c(O)co3)cc2)cc1` gave an IC50 of 20.5 µM (DPPH scavenging, absorbance; 30 min).
The GI50 of `CC(C)C[C@@H](NC(=O)[C@H](C)NC(=O)CNC(=O)[C@@H](NC=O)C(C)C)C(=O)N[C@@H](C)C(=O)N[C@@H](C(=O)N[C@H](C(=O)N[C@@H](C(=O)N[C@@H](Cc1c[nH]c2ccccc12)C(=O)N[C@H](CC(C)C)C(=O)N[C@@H](Cc1ccc2cc[nH]c2c1)C(=O)N[C@H](CC(C)C)C(=O)N[C@@H](Cc1c[nH]c2ccccc12)C(=O)N[C@H](CC(C)C)C(=O)N[C@@H](Cc1c[nH]c2ccccc12)C(=O)NCCO)C(C)C)C(C)C)C(C)C` is reported as 0.11 µM (MCF7; cell growth or viability, SRB; 48 h).
The IC50 of `O=c1cc(CSc2ccc(N=Cc3ccc(O)cc3)cc2)occ1O` is reported as 8.85 µM (DPPH scavenging, absorbance; 30 min).
`CC[C@H](C)C[C@H](C)CCCCCCCCC(=O)N[C@H]1C[C@@H](O)[C@@H](NCCN)NC(=O)[C@@H]2[C@@H](O)CCN2C(=O)[C@H]([C@H](O)CCN)NC(=O)[C@H]([C@H](O)[C@@H](O)c2ccc(O)cc2)NC(=O)[C@@H]2C[C@@H](O)CN2C(=O)[C@H]([C@@H](C)O)NC1=O` has an MFC of 8 µg/mL (≈ 7.32 µM) (Candidozyma auris; microbial killing, broth dilution; 48 h).
With `O=c1cc(CSc2ccc(N=Cc3ccccc3[N+](=O)[O-])cc2)occ1O` the IC50 was 14.3 µM (DPPH scavenging, absorbance; 30 min).
With `Cc1ccc(CNC(=O)c2cn(Cc3ccc(Cl)cc3)c3ccc(Oc4ccccc4)cc3c2=O)cc1` the IC50 was 105 µM (MCF7; cell growth or viability, MTT; 48 h).
With `CCc1ccccc1C=Nc1ccc(SCc2cc(=O)c(O)co2)cc1` the IC50 was 25.2 µM (DPPH scavenging, absorbance; 30 min).
`O=C(N1CCC2(CC1)OCC(CNS(=O)(=O)c1ccc(-c3ccccc3)cc1)O2)C1(c2ccccc2)CCCC1` (centres unmarked) gave an inhibition of 75% (Chikungunya virus; viral replication, inhibitor; 40 µM).
For `O=C(NCc1ccc(C(F)(F)F)cc1)c1cn(Cc2ccc(Cl)cc2)c2ccc(Oc3ccccc3)cc2c1=O`, the IC50 was 177 µM (MCF7; cell growth or viability, MTT; 24 h).
